Source: ChEMBL document CHEMBL4334422, “Toxicities and beneficial protection of H2S donors based on nonsteroidal anti-inflammatory drugs” (Medchemcomm, 2019)
Activity calls are given as the source filed them. The calls are words filed in the database; no cut-off is given here.

Assays:
[1] = Toxicity in Wistar kyoto rat assessed as visible gaps in kidney tissue at 10 mg/kg, ip administered for 14 days by H and E staining based assay; format: organism-based; conditions: in vivo, 336 h
Method in brief: (§1)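 WKY rats were dosed intraperitoneally at 10 mg/kg daily for 14 days, using the 10% 1,3-propanediol vehicle, with a vehicle control group. Liver and kidney were collected and fixed immediately in 4% glutaraldehyde. Sections were stained with haematoxylin and eosin and scored for structural change under light microscopy.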

[2] = Toxicity in Wistar kyoto rat assessed as chromatin edge collection in liver tissue at 10 mg/kg, ip administered for 14 days by TEM assay; format: organism-based; conditions: in vivo, 336 h
Method in brief: (§2)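 WKY rats were given 10 mg·kg⁻¹ intraperitoneally daily for 14 days, with vehicle-treated controls. Liver and kidney were collected and fixed in 4% glutaraldehyde. Tissue was examined after HE staining by light microscopy and by transmission electron microscopy at 6000, 10000 and 20000-fold.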

[3] = Toxicity in Wistar kyoto rat assessed as increase in lipid droplets in cytoplasm in liver tissue at 10 mg/kg, ip administered for 14 days by TEM assay; format: organism-based; conditions: in vivo, 336 h
Method in brief: (§3)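 After 14 days of daily intraperitoneal dosing at 10 mg/kg in WKY rats, with vehicle controls, liver and kidney were fixed in 4% glutaraldehyde. Ultrastructure was examined by transmission electron microscopy at 6000-, 10000- and 20000-fold magnification.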

[4] = Toxicity in Wistar kyoto rat assessed as light staining in cytoplasm of liver tissue at 10 mg/kg, ip administered for 14 days by H and E staining based assay; format: organism-based; conditions: in vivo, 336 h; method in brief: as §1
[5] = Toxicity in Wistar kyoto rat assessed as necrosis in renal tubular epithelial cells at 10 mg/kg, ip administered for 14 days by H and E staining based assay; format: organism-based; conditions: in vivo, 336 h; method in brief: as §1
[6] = Toxicity in Wistar kyoto rat assessed as loose cytoplasm in kidney tissue at 10 mg/kg, ip administered for 14 days by H and E staining based assay; format: organism-based; conditions: in vivo, 336 h; method in brief: as §1
[7] = Cardiotoxicity in SHR rat assessed as neatly arranged myocardial fibers at 10 mg/kg, ip administered for 14 days by H and E staining based microscopic assay; format: toxicity, organism-based; conditions: in vivo, 336 h
Method in brief: (§4)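 SHRs were given 10 mg·kg⁻¹ intraperitoneally per day for 14 consecutive days, with an ibuprofen comparator and a normal control. Myocardial tissue was then removed. Sections were HE-stained for light microscopy and also examined by transmission electron microscopy at 6000, 10000 and 20000-fold.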

[8] = Toxicity in Wistar kyoto rat assessed as hepatic sinus congestion at 10 mg/kg, ip administered for 14 days by H and E staining based assay; format: organism-based; conditions: in vivo, 336 h; method in brief: as §2
[9] = Toxicity in Wistar kyoto rat assessed as stromal hyperplasia at 10 mg/kg, ip administered for 14 days by TEM assay; format: organism-based; conditions: in vivo, 336 h; method in brief: as §3
[10] = Toxicity in Wistar kyoto rat assessed as swollen proximal convoluted tubule cells at 10 mg/kg, ip administered for 14 days by H and E staining based assay; format: organism-based; conditions: in vivo, 336 h; method in brief: as §1
[11] = Cardiotoxicity in SHR rat assessed as thin myocardial fiber formation at 10 mg/kg, ip administered for 14 days by H and E staining based microscopic assay; format: toxicity, organism-based; conditions: in vivo, 336 h; method in brief: as §4
[12] = Toxicity in Wistar kyoto rat assessed as central venous in liver at 10 mg/kg, ip administered for 14 days by H and E staining based assay; format: organism-based; conditions: in vivo, 336 h; method in brief: as §2
Rattus norvegicus [13] = experiment: Antihypertensive activity in ip dosed spontaneously hypertensive Wistar kyoto rat assessed as reduction in diastolic arterial pressure administered for 6 hrs and measured every 30 mins post treatment by tail-cuff method; format: functional, organism-based
Method in brief: (§5)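 Male SHRs (8 weeks, 300 ± 25 g; 6 per group), given compound intraperitoneally once daily at 8 am in 0.5% (w/v) sodium carboxymethyl cellulose/DMSO 3/1 (v/v), 2 mL·kg⁻¹. Vehicle-treated SHR and WKY controls. SBP, DBP and heart rate were measured by tail-cuff on awake, restrained rats before dosing, then every 30 min for 6 h. Values are mean ± SD of four independent experiments.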

[14] = Toxicity in Wistar kyoto rat assessed as abnormal nuclear morphology in liver tissue at 10 mg/kg, ip administered for 14 days by TEM assay; format: organism-based; conditions: in vivo, 336 h; method in brief: as §2
[15] = Toxicity in Wistar kyoto rat assessed as a large amount of exudation in glomerulus at 10 mg/kg, ip administered for 14 days by TEM assay; format: organism-based; conditions: in vivo, 336 h; method in brief: as §2
[16] = Toxicity in Wistar kyoto rat assessed as visible gaps in hepatocytes at 10 mg/kg, ip administered for 14 days by H and E staining based assay; format: organism-based; conditions: in vivo, 336 h; method in brief: as §1
Rattus norvegicus [17] = experiment: Antihypertensive activity in spontaneously hypertensive Wistar kyoto rat assessed as reduction in systolic arterial pressure at 40 mg/kg, ip administered for 6 hrs and measured every 30 mins post treatment by tail-cuff method; format: functional; method in brief: as §5
Rattus norvegicus [18] = experiment: Cardioprotective activity in SHR rat assessed as neatly arrange myofibrils at 10 mg/kg, ip administered for 14 days by TEM analysis; format: functional, organism-based; method in brief: as §4
Rattus norvegicus [19] = experiment: Antihypertensive activity in spontaneously hypertensive Wistar kyoto rat assessed as reduction in systolic arterial pressure at 10 mg/kg, ip administered for 6 hrs and measured every 30 mins post treatment by tail-cuff method; format: functional; method in brief: as §5
Rattus norvegicus [20] = experiment: Cardioprotective activity in SHR rat assessed as change in myocardial disk dissociation at 10 mg/kg, ip administered for 14 days by TEM analysis; format: functional, organism-based; method in brief: as §4
Rattus norvegicus [21] = experiment: Antihypertensive activity in spontaneously hypertensive Wistar kyoto rat assessed as reduction in diastolic arterial pressure at 40 mg/kg, ip administered for 6 hrs and measured every 30 mins post treatment by tail-cuff method; format: functional; method in brief: as §5
H9c2 [22] = experiment: Cytoprotective activity against H2O2-induced toxicity in rat H9c2 cells assessed as reduction in cell de-fromation at 10 to 80 uM pretreated with compound followed by H2O2 addition and measured after 1 to 8 hrs by giemsa staining based microscopic method; format: functional
Method in brief: (§6)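 H9c2 cells were injured with H₂O₂ (400 µM) for 1, 4 or 8 h to give light, medium and heavy damage, in the presence of compound at 10–80 µM. Acetaminophen or ibuprofen served as controls. Viability was measured as mean ± SD of three experiments. SOD and MDA contents were measured as mean ± SD of four experiments. Morphology was assessed by Giemsa staining under light microscopy.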

Rattus norvegicus [23] = experiment: Antihypertensive activity in spontaneously hypertensive Wistar kyoto rat assessed as reduction in systolic arterial pressure at 20 mg/kg, ip administered for 6 hrs and measured every 30 mins post treatment by tail-cuff method; format: functional; method in brief: as §5
Rattus norvegicus [24] = experiment: Antihypertensive activity in spontaneously hypertensive Wistar kyoto rat assessed as reduction in diastolic arterial pressure at 20 mg/kg, ip administered for 6 hrs and measured every 30 mins post treatment by tail-cuff method; format: functional; method in brief: as §5
H9c2 [25] = experiment: Cytoprotective activity against H2O2-induced toxicity in rat H9c2 cells assessed as increase in cell repair at 10 to 80 uM pretreated with compound followed by H2O2 addition and measured after 1 to 8 hrs by giemsa staining based microscopic method; format: functional; method in brief: as §6
Rattus norvegicus [26] = experiment: Antihypertensive activity in ip dosed spontaneously hypertensive Wistar kyoto rat assessed as reduction in systolic arterial pressure administered for 6 hrs and measured every 30 mins post treatment by tail-cuff method; format: functional, organism-based; method in brief: as §5
Rattus norvegicus [27] = experiment: Antihypertensive activity in spontaneously hypertensive Wistar kyoto rat assessed as reduction in diastolic arterial pressure at 10 mg/kg, ip administered for 6 hrs and measured every 30 mins post treatment by tail-cuff method; format: functional; method in brief: as §5
[28] = Toxicity in Wistar kyoto rat assessed as swollen renal cells at 10 mg/kg, ip administered for 14 days by H and E staining based assay; format: organism-based; conditions: in vivo, 336 h; method in brief: as §1
[29] = Toxicity in Wistar kyoto rat assessed as congestion in renal tissue at 10 mg/kg, ip administered for 14 days by H and E staining based assay; format: organism-based; conditions: in vivo, 336 h; method in brief: as §2

Structure (SMILES) | Activity [4] | Activity [6] | Activity [7] | Activity [8] | Activity [11] | Activity [12] | Activity (Rattus norvegicus [13]) | Activity [16] | Activity (Rattus norvegicus [17]) [mmHg] | Systolic arterial pressure (Rattus norvegicus [19]) [mmHg] | Activity (Rattus norvegicus [21]) [mmHg] | Activity (Rattus norvegicus [23]) [mmHg] | Activity (Rattus norvegicus [24]) [mmHg] | Diastolic arterial pressure (Rattus norvegicus [27]) [mmHg] | also measured
CC(C)Cc1ccc(C(C)C(=O)Oc2ccc(C(N)=S)cc2)cc1 (stereo not drawn) | Toxic | Toxic | Non-Toxic | Toxic | Active | Toxic | Dose-dependent effect | Toxic | – | – | – | – | – | – | Activity [1]: Toxic; Activity [2]: Toxic; Activity [3]: Toxic; Activity [5]: Toxic; Activity [9]: Toxic; Activity [10]: Toxic; Activity [14]: Toxic; Activity [15]: Toxic
CC(=O)Nc1ccc(OC(=O)CCCCC2CCSS2)cc1 (stereo not drawn) | – | – | Non-Toxic | – | Active | – | Dose-dependent effect | – | 115.3 | 139.1 | 99.4 | 127.6 | 110.9 | 113.8 | Activity (Rattus norvegicus [18]): Active; Activity (Rattus norvegicus [20]): Active; Activity (H9c2 [22]): Active; Activity (H9c2 [25]): Active; Activity (Rattus norvegicus [26]): Dose-dependent effect
CC(C)Cc1ccc(C(C)C(=O)Oc2ccc(-c3cc(=S)ss3)cc2)cc1 (stereo not drawn) | Toxic | Toxic | – | Toxic | – | Toxic | – | Toxic | 135.1 | 142.9 | 112.4 | 136.7 | 115.1 | 116.3 | Activity [28]: Toxic; Activity [29]: Toxic
